Test results from ChEMBL document CHEMBL4665633, “Cereblon versus VHL: Hijacking E3 ligases against each other using PROTACs” (Bioorg Med Chem, 2019).
Calls of active or inactive are those of the source. The rule behind the calls is not given here.

Key:
Type in all cases: cell-based
[1] = molecular target: T1, Protein cereblon/von Hippel-Lindau disease tumor suppressor (Homo sapiens, UniProt P40337+Q96SW2); assay: Protac activity at VHL/CRBN in human HeLa cells assessed as CRBN protein abundance at 1 uM after 4 hrs by Western blot analysis relative to DMSO
Procedure, shortened: (§1)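 HeLa cells seeded overnight, then exposed to 1 µM compound (0.1% v/v DMSO final) over a time course. Cells were DPBS-washed and RIPA-lysed with protease inhibitors and benzonase; equal protein was loaded. Immunoblots for CRBN and VHL isoforms were quantified against β-tubulin and reported relative to the averaged 0.1% DMSO vehicle.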

[2] = molecular target: T1, Protein cereblon/von Hippel-Lindau disease tumor suppressor; assay: Protac activity at VHL/CRBN in human HeLa cells assessed as pVHL30 protein abundance at 5000 nM after 4 hrs by Western blot analysis relative to DMSO
Procedure, shortened: (§2)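 HeLa cells (5 × 10⁵, DMEM + 10% FBS, 37 °C, 5% CO₂, ≤30 passages) seeded overnight, then treated 4 h with compound at single or graded concentrations (0.1% v/v DMSO final). RIPA lysates equalised by Bradford; SDS-PAGE and anti-CRBN/anti-VHL immunoblots; bands normalised to β-tubulin and expressed as % of mean DMSO vehicle. DC₅₀ from fit of band intensity versus log[concentration].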

[3] = molecular target: T1, Protein cereblon/von Hippel-Lindau disease tumor suppressor; assay: Protac activity at VHL/CRBN in HEK293 cells assessed as pVHL30 protein abundance at 10000 nM after 4 hrs by Western blot analysis relative to DMSO
Procedure, shortened: (§3)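 HEK293 cells (DMEM, 10% FBS, penicillin/streptomycin, L-glutamine; 37 °C, 5% CO2; ≤30 passages) seeded at 1 × 10⁶ per well overnight, then treated with compound at 0.1% v/v final DMSO. Cells were lysed in RIPA with protease inhibitors and benzonase, then clarified. Equal Bradford-quantified protein was immunoblotted for CRBN/VHL. Bands were normalised to β-tubulin and expressed as % of mean 0.1% DMSO vehicle.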

[4] = molecular target: T1, Protein cereblon/von Hippel-Lindau disease tumor suppressor; assay: Protac activity at VHL/CRBN in HEK293 cells assessed as pVHL30 protein abundance at 1 uM after 4 hrs by Western blot analysis relative to DMSO; procedure, shortened: as §3
[5] = molecular target: T1, Protein cereblon/von Hippel-Lindau disease tumor suppressor; assay: Protac activity at VHL/CRBN in human HeLa cells assessed as CRBN protein abundance at 10000 nM after 4 hrs by Western blot analysis relative to DMSO; procedure, shortened: as §2
[6] = molecular target: T1, Protein cereblon/von Hippel-Lindau disease tumor suppressor; assay: Protac activity at VHL/CRBN in human HeLa cells assessed as pVHL30 protein abundance at 50 nM after 4 hrs by Western blot analysis relative to DMSO; procedure, shortened: as §2
[7] = molecular target: T1, Protein cereblon/von Hippel-Lindau disease tumor suppressor; assay: Protac activity at VHL/CRBN in HEK293 cells assessed as pVHL19 protein abundance at 100 nM after 4 hrs by Western blot analysis relative to DMSO; procedure, shortened: as §3
[8] = molecular target: T1, Protein cereblon/von Hippel-Lindau disease tumor suppressor; assay: Protac activity at VHL/CRBN in human HeLa cells assessed as pVHL30 protein abundance at 5 nM after 4 hrs by Western blot analysis relative to DMSO; procedure, shortened: as §2
[9] = molecular target: T1, Protein cereblon/von Hippel-Lindau disease tumor suppressor; assay: Protac activity at VHL/CRBN in human HeLa cells assessed as pVHL19 protein abundance at 5 nM after 4 hrs by Western blot analysis relative to DMSO; procedure, shortened: as §2
[10] = molecular target: T1, Protein cereblon/von Hippel-Lindau disease tumor suppressor; assay: Protac activity at VHL/CRBN in HEK293 cells assessed as induction of CRBN degradation
[11] = molecular target: T1, Protein cereblon/von Hippel-Lindau disease tumor suppressor; assay: Protac activity at VHL/CRBN in human HeLa cells assessed as pVHL19 protein abundance at 1 uM after 8 hrs by Western blot analysis relative to DMSO; procedure, shortened: as §1
[12] = molecular target: T1, Protein cereblon/von Hippel-Lindau disease tumor suppressor; assay: Protac activity at VHL/CRBN in human HeLa cells assessed as pVHL30 protein abundance at 1 uM after 1 hr by Western blot analysis relative to DMSO; procedure, shortened: as §1
[13] = molecular target: T1, Protein cereblon/von Hippel-Lindau disease tumor suppressor; assay: Protac activity at VHL/CRBN in human HeLa cells assessed as pVHL19 protein abundance at 1 uM after 2 hrs by Western blot analysis relative to DMSO; procedure, shortened: as §1
[14] = molecular target: T1, Protein cereblon/von Hippel-Lindau disease tumor suppressor; assay: Protac activity at VHL/CRBN in HEK293 cells assessed as pVHL19 protein abundance at 1 uM after 12 hrs by Western blot analysis relative to DMSO; procedure, shortened: as §3
[15] = molecular target: T1, Protein cereblon/von Hippel-Lindau disease tumor suppressor; assay: Protac activity at VHL/CRBN in HEK293 cells assessed as pVHL19 protein abundance at 5000 nM after 4 hrs by Western blot analysis relative to DMSO; procedure, shortened: as §3
[16] = molecular target: T1, Protein cereblon/von Hippel-Lindau disease tumor suppressor; assay: Protac activity at VHL/CRBN in HEK293 cells assessed as pVHL19 protein abundance at 10 nM after 4 hrs by Western blot analysis relative to DMSO; procedure, shortened: as §3
[17] = molecular target: T1, Protein cereblon/von Hippel-Lindau disease tumor suppressor; assay: Protac activity at VHL/CRBN in HEK293 cells assessed as pVHL30 protein abundance at 100 nM after 4 hrs by Western blot analysis relative to DMSO; procedure, shortened: as §3
[18] = molecular target: T1, Protein cereblon/von Hippel-Lindau disease tumor suppressor; assay: Protac activity at VHL/CRBN in HEK293 cells assessed as pVHL30 protein abundance at 1 uM after 8 hrs by Western blot analysis relative to DMSO; procedure, shortened: as §3
[19] = molecular target: T1, Protein cereblon/von Hippel-Lindau disease tumor suppressor; assay: Protac activity at VHL/CRBN in HEK293 cells assessed as induction of VHL degradation at 1 uM after 1 to 24 hrs by Western blot analysis; conditions: time hrs 1-24
[20] = molecular target: T1, Protein cereblon/von Hippel-Lindau disease tumor suppressor; assay: Protac activity at VHL/CRBN in human HeLa cells assessed as reduction in CRBN protein level at 10 nM after 4 hrs by Western blot analysis
Procedure, shortened: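 HeLa cells (ATCC; DMEM, 10% FBS, pen/strep, L-glutamine; 37 °C, 5% CO2; ≤30 passages; mycoplasma-tested) are seeded at 5 × 10⁵ per well overnight, then treated for 4 h with 0.1% v/v DMSO final. Lysis is in RIPA with protease inhibitors and benzonase, and equal protein (Bradford) is loaded. CRBN is immunoblotted, normalized to β-tubulin and expressed as % of mean DMSO vehicle.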

[21] = molecular target: T1, Protein cereblon/von Hippel-Lindau disease tumor suppressor; assay: Protac activity at VHL/CRBN in human HeLa cells assessed as CRBN protein abundance at 1 uM after 24 hrs by Western blot analysis relative to DMSO; procedure, shortened: as §1
[22] = molecular target: T1, Protein cereblon/von Hippel-Lindau disease tumor suppressor; assay: Protac activity at VHL/CRBN in human HeLa cells assessed as pVHL19 protein abundance at 1 uM after 4 hrs by Western blot analysis relative to DMSO; procedure, shortened: as §1
[23] = molecular target: T1, Protein cereblon/von Hippel-Lindau disease tumor suppressor; assay: Protac activity at VHL/CRBN in HEK293 cells assessed as pVHL19 protein abundance at 50 nM after 4 hrs by Western blot analysis relative to DMSO; procedure, shortened: as §3
[24] = molecular target: T1, Protein cereblon/von Hippel-Lindau disease tumor suppressor; assay: Protac activity at VHL/CRBN in HEK293 cells assessed as pVHL19 protein abundance at 1 uM after 24 hrs by Western blot analysis relative to DMSO; procedure, shortened: as §3
[25] = molecular target: T1, Protein cereblon/von Hippel-Lindau disease tumor suppressor; assay: Protac activity at VHL/CRBN in HEK293 cells assessed as CRBN protein abundance at 100 nM after 4 hrs by Western blot analysis relative to DMSO; procedure, shortened: as §3
[26] = molecular target: T1, Protein cereblon/von Hippel-Lindau disease tumor suppressor; assay: Protac activity at VHL/CRBN in HEK293 cells assessed as CRBN protein abundance at 500 nM after 4 hrs by Western blot analysis relative to DMSO; procedure, shortened: as §3
[27] = molecular target: T1, Protein cereblon/von Hippel-Lindau disease tumor suppressor; assay: Protac activity at VHL/CRBN in human HeLa cells assessed as pVHL19 protein abundance at 5000 nM after 4 hrs by Western blot analysis relative to DMSO; procedure, shortened: as §2
[28] = molecular target: T1, Protein cereblon/von Hippel-Lindau disease tumor suppressor; assay: Protac activity at VHL/CRBN in HEK293 cells assessed as CRBN protein abundance at 1 uM after 8 hrs by Western blot analysis relative to DMSO; procedure, shortened: as §3

T1 sequence (P40337 whole entry, looked up, canonical isoform): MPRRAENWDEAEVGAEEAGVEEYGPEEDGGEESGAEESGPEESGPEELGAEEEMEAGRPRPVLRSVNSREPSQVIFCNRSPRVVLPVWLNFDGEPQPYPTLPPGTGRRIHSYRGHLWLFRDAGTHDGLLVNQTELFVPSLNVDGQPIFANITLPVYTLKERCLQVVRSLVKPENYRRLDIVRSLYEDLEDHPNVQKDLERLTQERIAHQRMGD
T1 sequence (Q96SW2 whole entry, looked up, canonical isoform): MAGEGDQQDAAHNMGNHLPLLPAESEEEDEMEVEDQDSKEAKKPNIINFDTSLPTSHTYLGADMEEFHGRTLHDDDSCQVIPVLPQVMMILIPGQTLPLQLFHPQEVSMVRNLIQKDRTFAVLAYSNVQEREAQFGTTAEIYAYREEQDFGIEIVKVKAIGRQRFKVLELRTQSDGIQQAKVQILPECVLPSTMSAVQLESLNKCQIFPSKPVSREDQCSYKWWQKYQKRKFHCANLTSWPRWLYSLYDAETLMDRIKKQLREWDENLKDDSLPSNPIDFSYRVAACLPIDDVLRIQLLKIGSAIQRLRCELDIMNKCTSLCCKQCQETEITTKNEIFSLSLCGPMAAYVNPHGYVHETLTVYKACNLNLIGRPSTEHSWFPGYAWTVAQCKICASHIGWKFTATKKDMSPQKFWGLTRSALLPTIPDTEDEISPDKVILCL

Activity [1]: 19%
Activity [2]: 143%
Activity [3]: 128%
Activity [4]: 98%
Activity [5]: 86%
Activity [6]: 79%
Activity [7]: 111%
Activity [8]: 61%
Activity [9]: 87%
Activity [10]: Active
Activity [11]: 100%
Activity [12]: 100%
Activity [13]: 95%
Activity [14]: 102%
Activity [15]: 109%
Activity [16]: 110%
Activity [17]: 124%
Activity [18]: 101%
Activity [19]: inactive
Activity [20]: inactive
Activity [21]: 13%
Activity [22]: 100%
Activity [23]: 111%
Activity [24]: 101%
Activity [25]: 63%
Activity [26]: 27%
Activity [27]: 115%
Activity [28]: 2%
Structure (SMILES): Cc1ncsc1-c1ccc(CNC(=O)[C@@H]2C[C@@H](O)CN2C(=O)[C@@H](NC(=O)COCCCCCOCCOCCCCCOCC(=O)NCCNc2cccc3c2C(=O)N(C2CCC(=O)NC2=O)C3=O)C(C)(C)C)cc1 (stereo partly drawn)
